Results on 2 molecules are retold here after paper PMC10651777 (Blood, 2022).

Series [1] can be described thus: Plasma pharmacokinetics at steady state. The format is in vivo, human. The note with it: for Cmax: human, plasma, oral, Mean Cmax, steady state. The method, boiled down:
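Patients with relapsed/refractory AML or secondary AML received venetoclax daily on days 1–28 (3–5-day ramp-up to 400, 600 or 800 mg) plus idasanutlin 150, 200 or 400 mg daily or 300 mg twice daily on days 1–5 of 28-day cycles. Noncompartmental analysis of venetoclax plasma concentration–time data; summary statistics of steady-state Cmax and trough. Data from 49 patients across 5 cohorts.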

The subject of a further series is AML. The note with it: idasa monotherapy, cited from earlier work.
A further series deals with MIC-1. The note with it: day 5 of treatment, 100 mg daily for 5 days, PV; cited from earlier work.
Series [2] has as its system Macrophage inhibitory cytokine-1 (MIC-1). The experiment in a line: Serum MIC-1 ELISA. The format is in vivo, human. To be noted: day 5; idasa 150 to 400 mg daily for 5 days. The method, boiled down: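 Serum from patients with relapsed/refractory or secondary AML on venetoclax plus idasanutlin. Idasanutlin was given daily or twice daily on days 1–5 of 28-day cycles. MIC-1 was quantified by a human GDF-15 immunoassay kit (ELISA).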

For series [3], the system named is R/R AML and newly diagnosed patients with AML unfit for intensive chemotherapy. The note with it: ven monotherapy; cited from earlier work.
[4] abbreviates: Cohort B1.2.1, n = 5, ven 600 mg, idasa 150 mg.

Broadly, the Cmax is the peak of the concentration-time curve. As for `COc1cc(C(=O)O)ccc1NC(=O)[C@@H]1N[C@@H](CC(C)(C)C)[C@](C#N)(c2ccc(Cl)cc2F)[C@H]1c1cccc(Cl)c1F` [idasa, idasanutlin], the concentration in series [1] (400 mg, Cohort B4, n = 8, ven 400 mg, idasa 400 mg) peaked (Cmax) at 7110 ng/mL. In series [1] (setting [4]), this molecule yielded a Cmax of 3220 ng/mL. Moreover, in the series with AML (400-800 mg twice daily microprecipitated bulk powder), the All-grade diarrhea rate is 91.3%. Further, in the series on AML, the All-grade nausea rate was 73.9%, the All-grade vomiting rate is recorded as 39.1%, the “CR/CRi/MLFS rate (antileukemic response)” value is recorded as 21% and the “Rate of grade ≥3 diarrhea” value was 23.9%. Also, the “Rate of grade ≥3 nausea” value in the series on AML is 0%. Further, in the series with MIC-1, the “Plasma MIC-1 levels increase” value was 4.8 fold. In addition, in series [2], the MIC-1 increases is 10- to 20 fold.
Take `CC1(C)CCC(CN2CCN(c3ccc(C(=O)NS(=O)(=O)c4ccc(NCC5CCOCC5)c([N+](=O)[O-])c4)c(Oc4cnc5[nH]ccc5c4)c3)CC2)=C(c2ccc(Cl)cc2)C1` [ven, Venetoclax]: in series [3], the All-grade diarrhea rate is 56%, the All-grade nausea rate is reported as 59%, the All-grade vomiting rate is reported as 41% and the “CR/CRi rate (CRc)” value is 19%. In series [3], the “Rate of grade ≥3 diarrhea” value was 6% and the “Rate of grade ≥3 nausea” value was 6%. In addition, the Cmax in series [1] (setting [4]) stood at 1450 ng/mL. Also, the “Impact of the coadministration of idasa on ven pharmacokinetics” value in series [1] (in vivo) was “no significant impact”. For the same molecule, the “Pharmacokinetics of ven in this combination” value in series [1] (vs historical ven monotherapy) was “comparable to ven monotherapy”.
